Experimental data as given in ChEMBL document CHEMBL1147088, “Small molecule obatoclax (GX15-070) antagonizes MCL-1 and overcomes MCL-1-mediated resistance to apoptosis” (Proc Natl Acad Sci U S A, 2007).
The source made the active and inactive calls. No cut-off for these calls is given here.

Legend:
[1] = target: Apoptosis regulator Bcl-2 (Homo sapiens, UniProt P10415); test: Binding affinity to BCL2
Saccharomyces cerevisiae = test: Growth inhibition of Saccharomyces cerevisiae W301; format: functional, organism-based
Procedure, shortened: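 W301 yeast transformed with BCL-family/BAX/BAK or control vectors, then grown in synthetic complete medium with 2% raffinose and 2% galactose. Seeded at 0.01 OD units and shaken 48 h at 30°C. Compound or vehicle was added to growth medium with final DMSO 0.67%. Cell density was the read-out, and IC50 values were recorded.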

KB [2] = test: Depletion of cytochrome c in mitochondria of human KB cells at 2.0 uM; format: functional, cell-based
Procedure, shortened: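 Mitochondria isolated from KB cells were incubated 30 min at 37°C with DMSO or compound, then reisolated. Mitochondrial pellet and post-mitochondrial supernatant were analysed by SDS/PAGE and cytochrome c immunoblot, with actin and a control protein as loading controls.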

KB [3] = test: Cytotoxicity in human KB cells overexpressing BCL2 at 0.5 uM; format: functional, cell-based
KB [4] = test: Cytotoxicity against BCL2 overexpressing human KB cells transfected with luciferase siRNA assessed as annexin 5 uptake at 0.5 uM after 72 hrs by flow cytometry; format: functional
Eu-Myc [5] = test: Induction of apoptosis in mouse Eu-Myc cells overexpressing MCL1 assessed as inhibition of colony formation at 1 uM; format: functional, cell-based
KB [6] = test: Cytotoxicity against BCL2 overexpressing human KB cells transfected with MCL1 siRNA assessed as annexin 5 reactivity at 0.5 uM after 72 hrs by flow cytometry; format: functional
Eu-Myc [7] = test: Induction of apoptosis in mouse Eu-Myc cells overexpressing A1 assessed as inhibition of colony formation at 1 uM; format: functional, cell-based
Eu-Myc [8] = test: Induction of apoptosis in mouse Eu-Myc cells overexpressing BCL2 assessed as inhibition of colony formation at 1 uM; format: functional, cell-based
KB [9] = test: Cytotoxicity against BCL2 overexpressing human KB cells transfected with MCL1 siRNA assessed as propidium iodide uptake at 0.5 uM after 72 hrs by flow cytometry; format: functional
KB [10] = test: Cytotoxicity in human KB cells overexpressing BCL2 at 0.1 uM; format: functional, cell-based
KB [11] = test: Cytotoxicity in human siRNA-mediated-MCL1-kncok down KB cells overexpressing BCL2 at 0.5 uM; format: functional, cell-based
KB [12] = test: Cytotoxicity against BCL2 overexpressing human KB cells transfected with luciferase siRNA assessed as propidium iodide uptake at 0.5 uM after 72 hrs by flow cytometry; format: functional

Chain of Apoptosis regulator Bcl-2 (P10415 whole entry): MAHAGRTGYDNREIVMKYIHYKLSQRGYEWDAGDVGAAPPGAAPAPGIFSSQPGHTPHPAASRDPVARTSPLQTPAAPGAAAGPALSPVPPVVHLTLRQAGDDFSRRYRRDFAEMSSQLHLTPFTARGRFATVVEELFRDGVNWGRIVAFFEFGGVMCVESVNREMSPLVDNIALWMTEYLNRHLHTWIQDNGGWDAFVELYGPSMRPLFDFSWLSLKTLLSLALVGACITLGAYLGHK

`O=c1c(O)cc([C@H]2Oc3cc(O)cc(O)c3C[C@H]2O)cc2c([C@H]3Oc4cc(O)cc(O)c4C[C@H]3O)cc(O)c(O)c12` [THEAFLAVIN] gave a Ki [1] of 692 nM.
Work on `Oc1cc(O)c2c(c1)O[C@H](c1ccc(O)c(O)c1)[C@H](O)C2` [(-)-EPICATECHIN] yielded a Ki [1] of over 100000 nM.
Compound `CC[C@@]1(O)C(=O)OCc2c1cc1n(c2=O)Cc2cc3ccccc3nc2-1` [CAMPTOTHECIN] has an IC50 (Saccharomyces cerevisiae) of over 200000 nM.
With `CC[C@H](C)[C@H](NC(=O)[C@H](CC(N)=O)NC(=O)[C@H](CCCNC(=N)N)NC(=O)[C@@H](NC(=O)[C@@H](NC(=O)[C@H](CC(=O)O)NC(=O)[C@@H](N)CCC(=O)O)[C@@H](C)CC)[C@@H](C)CC)C(=O)N[C@@H](C)C(=O)N[C@@H](CCCNC(=N)N)C(=O)N[C@@H](Cc1cnc[nH]1)C(=O)N[C@@H](CC(C)C)C(=O)N[C@@H](C)C(=O)N[C@@H](CCC(N)=O)C(=O)N[C@H](C(=O)NCC(=O)N[C@@H](CC(=O)O)C(=O)N[C@@H](CO)C(=O)N[C@@H](CCSC)C(=O)N[C@@H](CC(=O)O)C(=O)N[C@@H](CCCNC(=N)N)C(=O)O)C(C)C` the Activity (KB [2]) was “Active”.
With `CN(C)CC[C@H](CSc1ccccc1)Nc1ccc(S(=O)(=O)NC(=O)c2ccc(N3CCN(Cc4ccccc4-c4ccc(Cl)cc4)CC3)cc2)cc1[N+](=O)[O-]` [ABT 737] the Activity (KB [3]) was “inactive”, the Activity (KB [4]) was 8% and the Activity (Eu-Myc [5]) was “inactive”. For the same compound, the Activity (KB [6]) was 58%, the Activity (Eu-Myc [7]) was “inactive” and the Activity (Eu-Myc [8]) was “Active”. The Activity (KB [9]) was 72%, the Activity (KB [10]) was “inactive” and the Activity (KB [11]) was “Active”. It also gave an Activity (KB [12]) of 9%.
In the case of `Oc1cc(O)c2c(c1)O[C@H](c1cc(O)c(O)c(O)c1)[C@H](O)C2` [EPIGALLOCATECHIN], the Ki [1] is reported as over 100000 nM.
Work on `O=C(O[C@H]1Cc2c(O)cc(O)cc2OC1c1cc(O)c(=O)c2c(O)c(O)cc([C@H]3Oc4cc(O)cc(O)c4C[C@H]3O)c2c1)c1cc(O)c(O)c(O)c1` (some centres not stated) yielded a Ki [1] of 1230 nM.
Compound `O=C(O[C@@H]1Cc2c(O)cc(O)cc2O[C@@H]1c1ccc(O)c(O)c1)c1cc(O)c(O)c(O)c1` [EPICATECHIN GALLATE] has a Ki [1] of 229 nM.
